Laboratory results as given in PubChem BioAssay AID743208 (The Scripps Research Institute Molecular Screening Center, 2013).
Hit rate of the full screen: of about 2,100 compounds, about 30 (1%) were called active.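 How the source made its calls: active means inhibition above about 20% chosen separately for each screening run (limit read from the data); inactive means the rest.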 A selection follows.

These compounds were tested against Disintegrin and metalloproteinase domain-containing protein 10 (Homo sapiens) (UniProt O14672) (assay: blockers of ADAM10 peptide cleavage – biochemical, QFRET, triplicate, confirmation (AID 743208;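 further: 0% = DMSO wells and 100% = marimastat wells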)). Settings: EDANS fluorescence, at 6.95 µM, stronger effect = higher value.
Procedure, shortened: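 system = ADAM10 enzyme, FRET peptide substrate | compound = 6.95 µM single dose | incubation = 30 min preincubation and 3 h reaction at 25 °C | signal = FRET fluorescence, ex 359 nm, em 460 nm | evaluation = percent inhibition of peptide cleavage scaled between DMSO and marimastat controls | repeats = triplicate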

Sequence of Disintegrin and metalloproteinase domain-containing protein 10 (Homo sapiens) (O14672 214-748 limits assumed): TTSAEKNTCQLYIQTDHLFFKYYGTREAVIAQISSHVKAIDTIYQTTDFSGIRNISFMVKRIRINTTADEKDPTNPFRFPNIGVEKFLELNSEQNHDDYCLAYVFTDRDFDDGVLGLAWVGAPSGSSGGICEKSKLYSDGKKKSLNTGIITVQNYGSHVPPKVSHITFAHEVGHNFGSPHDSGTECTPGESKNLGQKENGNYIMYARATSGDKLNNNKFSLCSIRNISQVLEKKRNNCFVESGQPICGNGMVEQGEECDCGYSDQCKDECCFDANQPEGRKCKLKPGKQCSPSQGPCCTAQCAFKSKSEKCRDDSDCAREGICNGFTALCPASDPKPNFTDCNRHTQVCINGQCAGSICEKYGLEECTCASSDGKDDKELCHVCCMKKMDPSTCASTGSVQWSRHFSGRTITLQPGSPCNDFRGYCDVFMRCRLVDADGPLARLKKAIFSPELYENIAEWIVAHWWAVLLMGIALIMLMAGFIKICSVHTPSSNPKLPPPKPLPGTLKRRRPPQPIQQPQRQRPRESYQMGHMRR

inhibition, inactive:
COc1cc(Cl)c(S(=O)(=O)N2CCN(Cc3ccc4c(c3)OCO4)CC2)cc1Cl 3.51%, O=C(/C=C/c1ccc(F)cc1)NC(=S)NNC(=O)c1cccnc1 0.49%, O=C(CC(O)(C(F)(F)F)C(F)(F)F)Nc1ccc(Cl)c(Cl)c1 2.03%, CCOc1ccc(N2C(=O)CC(N(CCc3ccc(OC)c(OC)c3)C(=S)Nc3ccccc3)C2=O)cc1 (stereo unspecified) 0.13%, CC(C)(C)OC(=O)CNC(=O)c1[nH]cnc1C(=O)N[C@@H](Cc1ccccc1)C(=O)OCc1ccccc1 6.97%, COc1cccc(C2CC(c3ccccc3)=NN2S(=O)(=O)c2ccccc2)c1OC (stereo unspecified) 4.77%, Cc1cc(C)cc(NC(=S)NCCc2c[nH]c3ccccc23)c1 2.41%, COc1ccc(NS(=O)(=O)c2ccc(C)c(C(=O)NNC(=O)c3csc(N4CCOCC4)n3)c2)cc1 2.95%, CCC1(C)Cc2c(sc3nnn(CC(=O)Nc4ccc(Cl)cc4)c(=O)c23)CO1 (stereo unspecified) 6.24%, O=C(CSC1=NCCS1)Nc1nc(-c2ccccc2)cs1 0.24%, COc1ccc(C(N)c2csc(NC(=O)Nc3cccc(C(F)(F)F)c3)n2)cc1 (stereo unspecified) 3.14%, O=C1NC(Nc2nc3ccccc3s2)(C(F)(F)F)C(=O)N1C1CCCCC1 (stereo unspecified) 3.12%, Cc1cc(C)cc(NC(=O)CSCc2cnn(-c3ccccc3)c2-n2cccc2)c1 7.84%, Cc1ccc(OCc2nnc(SC/C=C/c3ccccc3)n2Cc2ccco2)cc1 5.61%, CC(C)(C)N1C(=O)[C@H]2[C@@H](c3ccc(Br)cc3)N3C(=O)N(c4cccc(Cl)c4)C(=O)[C@@]3(C)[C@H]2C1=O 2.62%, O=C(Nc1cccc(S(=O)(=O)Nc2ccc(Cl)cc2)c1)c1ccc2c(c1)OCCO2 8.03%, O=C(NCc1ccccc1)c1onc(CSc2nc3ccccc3[nH]2)c1C(=O)NCc1ccccc1 5.46%, CC(C)Oc1ccc(CC(=O)NNC(=S)Nc2ccc(Br)cc2)cc1 3.54%, COC(=O)C1NN=C(C(=O)c2ccc(Br)cc2)C1c1cccc(Br)c1 (stereo unspecified) 3.07%, COc1ccc(C(=O)NNC(=S)NC(=O)c2ccccc2)cc1 0.52%, COc1ccc([C@H]2CC(=O)C=C(c3ccc(OC(F)(F)F)cc3)C2)cc1OC 1.68%, COc1cc(/C=C2/SC(=S)N(Cc3ccccc3)C2=O)cc(OC)c1O 7.56%, O=C(Oc1cccc(N2C(=O)C3C4c5ccccc5C(c5ccccc54)C3C2=O)c1)c1ccco1 (stereo unspecified) 3.26%, CC1(C)C=Cc2c(ccc3c2OC[C@@H](c2ccc(O)cc2O)C3)O1 9.96%, CCOc1cc(/C=N/NC(=O)c2cc(-c3ccccc3)nc3ccccc23)ccc1O 9.93%, C=C(C)COc1ccc(-c2n[nH]c(C)c2-c2ccccc2)c(O)c1 5.81%, Cc1cccc(CCNS(=O)(=O)c2ccc(S(=O)(=O)NC3CCCC3)cc2)c1 0.65%, Cc1ccccc1-n1c(SCC(=O)Nc2cccc3ccccc23)nc(O)cc1=O -0.12%, COc1ccccc1CC1(C)C(=O)Nc2ccc(OC(F)(F)F)cc21 (stereo unspecified) 0.74%, O=C(OCc1ccc(-c2ccccc2)cc1)c1cccc(O)c1 12.8%, O=S(=O)(c1cccc(S(=O)(=O)N2CCC(n3nnc4ccccc43)CC2)c1)N1CCCCC1 0.35%, COc1cccc(NC(=O)CN2CCN(c3nc(-c4cccc(OC)c4)cs3)CC2)c1 8.73%, C=CCC[C@@H](Cc1ccc(F)cc1)C(=O)O[C@H](CNC(=O)[C@H](CC=C)CC(=O)N(CCO)Cc1ccccc1)c1ccccc1 11.4%, COc1cccc(NC(=O)C2C(c3ccccc3)C2(Cl)Cl)c1 (stereo unspecified) 5.98%, CCOc1cc(NC(=O)c2ccccc2C(=O)O)c(OCC)cc1NC(=O)c1ccccc1F 3.74%, O=C(Cc1ccc(Cl)c(Cl)c1)Nc1ccc(SC(F)F)cc1 7.73%, COc1cccc(CC2(CO)CCCN(Cc3ccc(OC(F)F)cc3)C2)c1 (stereo unspecified) -1.93%, Cc1cc(O)ccc1-c1cc(C(=O)NCc2cc(C(F)(F)F)cc(C(F)(F)F)c2)[nH]n1 1.37%, Cn1nc(C(F)(F)F)c(C(=O)Nc2cccc(C(F)(F)F)c2)c1SCc1ccc(Cl)cc1 7.28%, CCC(C)(C)c1ccc(Oc2ccc(NC(=O)COC(=O)C3=COCCO3)cc2)cc1 9.01%, Cc1[nH]c2ccccc2c1C(=O)COC(=O)c1c(-c2ccccc2)noc1C 3.43%, Cn1c(CNc2nc(-c3ccccc3)cs2)nnc1SCC(=O)c1ccccc1 0.21%, COc1cc(/C=N/n2c(C)n[nH]c2=S)ccc1OCc1ccccc1 -0.86%, COc1ccc(C(CCN(Cc2ccc(OC)c(OC)c2)C(=O)CCl)c2ccccc2)cc1 (stereo unspecified) 2.71%, O=S(=O)(c1ccccc1)N(Cc1cccc(F)c1)c1ccccc1 3.92%, Cc1ccc(N(NC(=O)C(C)(C)O)C(=O)c2ccccc2)cc1C 0.68%, Cc1ccc(C)c(NC(=S)NNC(=O)c2csc(C)c2)c1 3.38%, Cc1ccc(/C=N/NC(=O)CSc2nc3ccccc3o2)cc1 0.27%, COc1ccc(OCCCn2cccc2/C=C2/C(=N)N3OC(C)=CC3=NC2=O)cc1 1.45%, COc1ccc(C(=O)NN2C(=O)C3C(c4ccccc4)C=CC(c4ccccc4)C3C2=O)cc1 (stereo unspecified) 6.22%, COc1ccc(S(=O)(=O)N2CCN(C(C)C(=O)Nc3ccc(C(C)C)cc3)CC2)cc1 (stereo unspecified) 4.39%, COc1ccc(C2CC(c3ccccc3)=NN2C(=O)COC(=O)COc2ccccc2)cc1 (stereo unspecified) 8.14%, O=C(CSCc1ccc(Br)cc1)Nc1ccc(S(=O)(=O)N2CCCCCC2)cc1 7.76%, Cc1cnc(C(=O)OCc2c(C)cc(C(C)(C)C)cc2C)cn1 0.57%, Cc1cc(Nc2ccccc2)n(C(=O)c2ccc(N)cc2)n1 2.25%, CCCCCc1c(-c2ccc(OC)c(OC)c2)ncn1CCc1ccccc1OC 5.03%, O=C(CC1SC(=Nc2ccccc2)N(Cc2ccccn2)C1=O)Nc1cccc(Cl)c1 (stereo unspecified) 7.51%, CC(C)(C)c1ccc(S(=O)(=O)NCC2CCN(C(=O)C(=O)c3cc4ccccc4o3)CC2)cc1 6.76%, CCCC(=O)n1nc(NCc2ccc(OC)cc2)nc1NCc1ccc(OC)cc1 9.12%, O=C1[C@H]2[C@@H](c3ccc(F)cc3)N3C(=O)N(c4ccc(C(F)(F)F)cc4)C(=O)[C@@]3(Cc3ccccc3)[C@H]2C(=O)N1C1CCCCC1 8.51%, CN(C)S(=O)(=O)c1cccc(NC(=O)COC(=O)C2(c3ccccc3F)CCCC2)c1 2.23%, O=C(NC(Cc1c[nH]c2ccccc12)C(=O)N/N=C/c1ccc(Br)cc1)c1cccs1 (stereo unspecified) 9.54%, S=c1[nH]cc(-c2ccc(Cl)cc2)n1-c1ccccc1 1.28%, COC(=O)[C@@]12C[C@@H](CC(=O)NCCCCc3ccccc3)C(=O)N(CCc3ccc(OC)c(OC)c3)C1=CCC(C)(C)C2 5.78%, O=C(COC(=O)CCCSc1nc2ccccc2[nH]1)Nc1ccc(Oc2ccccc2)cc1 10.7%, COc1ccc([C@@H]2[C@@H]3C(=O)N(C(C)(C)C)C(=O)[C@@H]3[C@]3(Cc4ccccc4)C(=O)N(c4cccc(Br)c4)C(=O)N23)cc1 5.88%, CC1(Cc2cccc(C#N)c2)C(=O)Nc2ccc(-c3cccc(C(F)(F)F)c3)cc21 (stereo unspecified) 10.6%, Cc1ccc(NC(=O)c2nc[nH]c2C(=O)N[C@@H](CCCCNC(=O)OC(C)(C)C)C(=O)OC(C)(C)C)cc1 11.2%, O=Cc1cn(CCOc2ccc(F)cc2)c2ccccc12 2.15%, CCOc1ccc(Nc2oc(Cc3ccccc3)nc2C#N)cc1 1.49%, N/C(Cc1ccc([N+](=O)[O-])cc1)=N\OC(=O)COc1ccc2ccccc2c1 3.81%, CC(C)(C)OC(=O)N1CCC(NC(=O)c2[nH]cnc2C(=O)N[C@@H](Cc2ccccc2)C(=O)OCc2ccccc2)CC1 9.68%, Cc1cc(C)cc(NS(=O)(=O)c2ccc(Oc3ncc(C(F)(F)F)cc3Cl)cc2)c1 10.8%, Cc1ccc(S(=O)(=O)N2CCN(C(=O)COC(=O)c3c(C)cc(C)cc3C)CC2)c(C)c1 5.29%, Cc1ccc(S(=O)(=O)N(CC(=O)Nc2cccnc2)c2ccc(Br)cc2)cc1 2.78%, COc1ccc(Cl)cc1NC(=O)CN(C)C(=O)CCCc1c[nH]c2ccccc12 3.45%, O=C(NCCc1ccc(Cl)cc1Cl)c1cc([N+](=O)[O-])c[nH]c1=O 0%, C=CC[C@H](CC(=O)N(CCO)Cc1ccccc1)C(=O)N[C@@H](COC(=O)[C@@H](CC=C)Cc1ccc(F)cc1)Cc1ccccc1 8.13%, COc1cc(C2CC(=O)N3CN(Cc4ccccc4)CSC3=C2C#N)ccc1OCc1ccccc1 (stereo unspecified) 5.28%, CC(N=Cc1nc(-c2ccccc2)oc1O)c1ccccc1 (stereo unspecified) 2.54%, C=CCC[C@@H](Cc1ccc(F)cc1)C(=O)OC[C@H](Cc1c[nH]c2ccccc12)NC(=O)[C@@H](CC=C)CC(=O)N(CCO)Cc1ccccc1 10.1%, COc1ccc(Cl)cc1NC(=O)COC(=O)C(CC(C)C)N1C(=O)C2CC=CCC2C1=O (stereo unspecified) 2.32%, Cc1cccc(C2c3[nH]c4ccccc4c3CCN2C(=O)c2cc(-c3cccn3C)n[nH]2)n1 (stereo unspecified) 6.14%, N#Cc1nc(Cc2cccc3ccccc23)oc1NCc1ccc2c(c1)OCO2 6.72%, C#CCN(C[C@H]1[C@H](OC(=O)NC2CCCC2)[C@H](OC(=O)NC2CCCC2)C[C@H]2C(=O)N(c3ccccc3)C(=O)[C@@H]12)S(=O)(=O)c1ccc(C)cc1 2.92%, Cc1ccc(NS(=O)(=O)c2ccc(C)c(NC(=O)COc3ccc4ccccc4c3)c2)c(C)c1 9.74%, O=C(CNC(=O)c1ccc(Cl)cc1Cl)NCC(=O)Nc1ccccc1N1CCOCC1 0.46%, CCOc1ccc(Br)cc1S(=O)(=O)Nc1ccc(C(=O)OC(C)C(=O)N(C)c2ccccc2)cc1 (stereo unspecified) 9.44%, CCC(C(=O)OCC(=O)Nc1ccccc1-c1ccccc1)c1ccccc1 (stereo unspecified) 2.14%, Cc1csc(NC(=S)Nc2cccc(Cl)c2)n1 7.9%, CC(C)Oc1cc(F)ccc1-c1cc(C(=O)Nc2cccc(Cl)c2)[nH]n1 9.22%, c1ccc2c(CCN3CCNC[C@H]3Cc3cccc4ccccc34)cccc2c1 5.45%, COc1cc(/C=N/O)cc(Br)c1OS(=O)(=O)c1ccc(C)cc1 2.32%, O=C1[C@H]2[C@@H](c3ccc(C(F)(F)F)cc3)N[C@]3(CCCN(Cc4ccc(Br)cc4)C3=O)[C@H]2C(=O)N1Cc1ccccc1 6.04%, CC(C)(C)c1ccc(C(=O)Nc2cc(Cl)c(Br)cc2C(=O)O)cc1 3.89%, CC(C)C(=O)Nc1cccc(NC(=S)NC(=O)C(c2ccccc2)c2ccccc2)c1 7.37%
